Results on two sequences are retold here after article PMC3638295 (International Journal of Medical Sciences, 2013).

What is called IC50 is the midpoint of a concentration-inhibition curve.

One data set deals with DENV-2. The experiment in a line: Plaque formation assay. To be noted: dose-response curve. The format is cell-based, DENV-2 (strain New Guinea C). The gist of the method:
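LLC-MK2 monkey kidney cells (passage <50; DMEM + 10% FBS, 37°C, 5% CO2) were seeded at 3×10^5 cells/well and exposed to a mixture of about 200 PFU DENV-2 New Guinea C (grown in C6/36 cells) and peptide. Plaques per well were counted and normalized to untreated controls as percent inhibition. Run in triplicate.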

The subject of a further data set is LLC-MK2 cells. The experiment in a line: Cytotoxicity, MTS cell viability assay. The settings on record: 1 to 500 µM peptide, 24, 48 and 72 hours, triplicate. The format is cell-based, Rhesus Monkey.

No end group written: not given here.

With AGVKDGKLDF [DET4], in the data set with DENV-2 (at 500 µM, mean ± SD, triplicate), the “maximum inhibition activity against DENV-2” value was 84.6% ± 5.6. The concentration for half-maximal inhibition (IC50) in the data set with DENV-2 (read-out: IC50 against DENV-2, LLC-MK2 cells) is 35 µM.

Regarding IGVRPGKLDL [DET3], the “Toxicity compared to untreated control” value with LLC-MK2 cells is “highest toxic effect compared to other peptides”.
